Experimental data published in ChEMBL document CHEMBL4359848, “Merging memantine and ferulic acid to probe connections between NMDA receptors, oxidative stress and amyloid-β peptide in Alzheimer's disease” (Eur J Med Chem, 2019).
Active and inactive are the calls of the source. The calls are words filed in the database; no cut-off is given here.

Key:
[1] = target: Glutamate NMDA receptor; GRIN1/GRIN2A (Homo sapiens, UniProt Q05586+Q12879); experiment: Antagonist activity at GluN1a/GluN2A (unknown origin) expressed in Xenopus laevis oocytes at -60 mV holding potential by voltage clamp method; type: cell-based
Summary of the method: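 Rat-free detail absent; GluN1-1a/GluN2A cRNA (1:1 by weight) injected into defolliculated oocytes, kept 3–4 days at 18 °C in modified Barth's media. Two-electrode voltage clamp at -60 mV, perfusion with 96 mM NaCl, 2 mM KCl, 1.8 mM CaCl2, 10 mM HEPES pH 7.5. Currents evoked by 100 μM NMDA + 10 μM glycine; compound 0.01–100 μM added at steady state until new plateau; % control fit to Hill equation for IC50; ≥5 oocytes.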

SH-SY5Y [2] = experiment: Cytoprotective activity in human SH-SY5Y cells assessed as increase in HO1 mRNA expression level at 10 uM incubated for 6 hrs by RT-PCR analysis relative to control; type: functional
Summary of the method: (§1)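 SH-SY5Y cells in EMEM/F-12 (1:1) with 10% heat-inactivated FBS, 37 °C, 5% CO2, exposed 6 h to 10 μM compound, final DMSO <0.1%. Total RNA extracted and Nrf2 and HO-1 mRNA quantified by real-time RT-PCR with GAPDH as endogenous reference. Mean ± SEM, experiments repeated at least three times.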

SH-SY5Y [3] = experiment: Neuroprotective activity in human SH-SY5Y cells assessed as reduction in H2O2-induced intracellular ROS formation at 10 uM and measured for 30 to 300 mins by DCFH-DA staining based assay; type: functional, cell-based
Summary of the method: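 SH-SY5Y cells loaded with 25 μM DCFH-DA for 45 min, then given 10 μM compound together with 300 μM H2O2. Fluorescence read at ex 485/em 530 nm over 30–300 min. Compared against H2O2 alone by Dunnett's test.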

SH-SY5Y [4] = experiment: Cytotoxicity against human SH-SY5Y cells assessed as reduction in cell viability up to 50 uM incubated for 24 hrs by MTT assay; type: cell-based
Summary of the method: (§2)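 SH-SY5Y cells plated at 2.5×10^4 per well and exposed 24 h to 1–50 μM. MTT at 1 mg/mL in complete medium for 4 h, then SDS solubilisation for 24 h and absorbance read. Viability given as % of untreated control. Dunnett's test, n = 3.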

SH-SY5Y [5] = experiment: Cytotoxicity against human SH-SY5Y cells assessed as reduction in cell viability up to 20 uM incubated for 24 hrs by MTT assay; type: cell-based; summary of the method: as §2
SH-SY5Y [6] = experiment: Cytoprotective activity in human SH-SY5Y cells assessed as increase in Nrf2 mRNA expression level at 10 uM incubated for 6 hrs by RT-PCR analysis; type: functional, cell-based; summary of the method: as §1
SH-SY5Y [7] = experiment: Neuroprotective activity in human SH-SY5Y cells assessed as reduction in H2O2-induced intracellular ROS formation at 10 uM preincubated for 24 hrs followed H2O2 addition and measured after 10 to 90 mins by DCFH-DA staining based assay; type: functional, cell-based
Summary of the method: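 SH-SY5Y cells pretreated 24 h with 10 μM compound, then loaded with 25 μM DCFH-DA for 45 min and challenged with 300 μM H2O2. Fluorescence (485/530 nm) followed from 10 to 90 min. Compared against H2O2 alone by Dunnett's test.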

Homo sapiens = species on record: Homo sapiens; experiment: Activation of alpha secretase in human H4 cells harboring swedish mutant form of APP assessed as increase in sAPPalpha protein level at 10 uM incubated for 24 hrs by Western blot analysis
H4 [8] = experiment: Cytotoxicity against human H4 cells harboring swedish mutant form of APP assessed as reduction in cell viability up to 20 uM incubated for 24 hrs by MTT assay; type: cell-based; settings: h4, 24 h
H4 [9] = experiment: Effect on total intracellular APP in human H4 cells harboring swedish mutant form of APP assessed as change in full length APP protein level at 10 uM incubated for 24 hrs by Western blot analysis; type: cell-based; settings: h4, 24 h
Summary of the method: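 H4 cells bearing Swedish APP, kept in DMEM/10% FBS under hygromycin B and blasticidin S selection, treated 24 h with 10 μM. Lysates analysed by Western blot for full-length APP. Densitometry normalized to α-tubulin. One-way ANOVA with post-hoc test.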

SH-SY5Y [10] = experiment: Cytoprotective activity in human SH-SY5Y cells assessed as increase in HO1 protein level at 20 uM incubated for 24 hrs by Western blot analysis; type: functional
Summary of the method: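 SH-SY5Y human neuroblastoma cells (EMEM/Ham's F-12 with 10% heat-inactivated FBS, 37 °C, 5% CO2) treated 24 h at 10 or 20 μM, compound diluted from DMSO stock (final DMSO <0.1%). Whole-cell lysates in Tris/NaCl/EDTA/Triton buffer, SDS-PAGE and PVDF blot probed with anti-HO-1. Tubulin served as loading control, ECL detection, densitometry given as % of untreated control.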

SH-SY5Y [11] = experiment: Cytoprotective activity in human SH-SY5Y cells assessed as increase in HO1 protein level incubated for 24 hrs by Western blot analysis; type: functional, cell-based
Summary of the method: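 SH-SY5Y cells treated 24 h at 10 or 20 μM. Cells washed in ice-cold PBS, lysed in Tris/NaCl/EDTA/Triton buffer, equal protein run on reducing SDS-PAGE, blotted to PVDF. Probed with anti-HO-1 (1:1000), β-tubulin as loading control, ECL detection. Densitometry expressed as % of control ± SEM.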

Sequence of Glutamate NMDA receptor; GRIN1/GRIN2A (Q12879 whole entry, other chains not shown, the tested form may be a part): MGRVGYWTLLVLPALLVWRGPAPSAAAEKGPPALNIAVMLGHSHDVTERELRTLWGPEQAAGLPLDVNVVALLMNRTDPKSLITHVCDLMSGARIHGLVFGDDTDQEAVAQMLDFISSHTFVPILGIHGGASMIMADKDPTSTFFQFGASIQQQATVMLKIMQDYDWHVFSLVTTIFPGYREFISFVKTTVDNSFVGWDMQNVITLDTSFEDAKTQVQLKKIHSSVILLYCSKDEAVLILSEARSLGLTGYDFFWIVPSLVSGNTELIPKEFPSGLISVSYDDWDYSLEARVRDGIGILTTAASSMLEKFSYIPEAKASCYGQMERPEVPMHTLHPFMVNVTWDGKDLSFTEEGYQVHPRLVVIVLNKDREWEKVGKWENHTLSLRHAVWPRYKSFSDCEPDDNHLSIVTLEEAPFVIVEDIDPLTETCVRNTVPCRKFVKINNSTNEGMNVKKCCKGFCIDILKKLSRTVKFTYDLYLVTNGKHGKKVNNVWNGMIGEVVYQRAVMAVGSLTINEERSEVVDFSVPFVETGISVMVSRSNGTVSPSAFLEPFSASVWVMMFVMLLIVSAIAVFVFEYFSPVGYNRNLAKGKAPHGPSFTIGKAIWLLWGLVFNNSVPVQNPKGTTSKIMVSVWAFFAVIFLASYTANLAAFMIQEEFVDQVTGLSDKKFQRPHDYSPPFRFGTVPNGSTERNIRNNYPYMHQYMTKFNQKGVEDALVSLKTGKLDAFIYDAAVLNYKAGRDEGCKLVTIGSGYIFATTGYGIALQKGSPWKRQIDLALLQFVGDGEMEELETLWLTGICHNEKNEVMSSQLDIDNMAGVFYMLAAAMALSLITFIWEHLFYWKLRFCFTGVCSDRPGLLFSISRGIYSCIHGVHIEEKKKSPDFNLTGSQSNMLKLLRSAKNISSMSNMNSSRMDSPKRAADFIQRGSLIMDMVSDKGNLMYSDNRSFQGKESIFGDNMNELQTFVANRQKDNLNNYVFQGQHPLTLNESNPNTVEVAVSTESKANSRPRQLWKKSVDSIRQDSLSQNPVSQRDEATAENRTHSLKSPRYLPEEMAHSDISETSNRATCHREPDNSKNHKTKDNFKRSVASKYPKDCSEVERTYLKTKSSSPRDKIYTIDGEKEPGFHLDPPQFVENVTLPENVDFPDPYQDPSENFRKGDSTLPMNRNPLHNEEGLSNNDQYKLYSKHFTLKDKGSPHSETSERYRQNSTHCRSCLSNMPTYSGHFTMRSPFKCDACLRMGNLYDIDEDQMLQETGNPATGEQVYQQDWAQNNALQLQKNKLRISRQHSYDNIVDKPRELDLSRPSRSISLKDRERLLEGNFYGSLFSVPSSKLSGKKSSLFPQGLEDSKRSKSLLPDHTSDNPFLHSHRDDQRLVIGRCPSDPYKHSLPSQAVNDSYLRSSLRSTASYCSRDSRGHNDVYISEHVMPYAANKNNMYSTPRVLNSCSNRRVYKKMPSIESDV

Compound | IC50 [1] [µM] | Activity (SH-SY5Y [2]) | Activity (SH-SY5Y [3]) | Activity (SH-SY5Y [4]) | Activity (SH-SY5Y [5]) | Activity (SH-SY5Y [6]) | Activity (SH-SY5Y [7]) | activation (Homo sapiens) | Activity (H4 [8]) | Activity (H4 [9]) | fold change (FC) (SH-SY5Y [10]) | Activity (SH-SY5Y [11])
COc1cc(/C=C/C(=O)NCCCNC23CC4CC(C)(CC(C)(C4)C2)C3)ccc1O | > 100 | – | – | – | – | – | – | – | – | – | – | –
COc1cc(/C=C/C(=O)O)ccc1O [FERULATE] | – | inactive | Active | Non-Toxic | Non-Toxic | inactive | Active | inactive | – | – | – | –
COc1cc(/C=C/C(=O)NCCCCCNC23CC4CC(C)(CC(C)(C4)C2)C3)ccc1O | 14.1 | inactive | Active | – | Non-Toxic | inactive | Active | inactive | Non-Toxic | Non-Toxic | – | –
COc1cc(/C=C/C(=O)NCCCCCCNC23CC4CC(C)(CC(C)(C4)C2)C3)ccc1O | 6.9 | 150% | Active | – | Non-Toxic | Active | Active | Active | Non-Toxic | Non-Toxic | 2 | Dose-dependent effect
COc1cc(/C=C/C(=O)NCCNC(=O)C23CC4(C)CC(C)(CC(N)(C4)C2)C3)ccc1O | > 100 | – | – | – | – | – | – | – | – | – | – | –
COc1cc(/C=C/C(=O)NCCCCNC(=O)C23CC4(C)CC(C)(CC(N)(C4)C2)C3)ccc1O | > 100 | – | – | – | – | – | – | – | – | – | – | –
COc1cc(/C=C/C(=O)NCCCNC(=O)C23CC4(C)CC(C)(CC(N)(C4)C2)C3)ccc1O | > 100 | – | – | – | – | – | – | – | – | – | – | –
COc1cc(/C=C/C(=O)NCCCCNC23CC4CC(C)(CC(C)(C4)C2)C3)ccc1O | 23.9 | inactive | Active | Non-Toxic | Non-Toxic | inactive | Active | inactive | Non-Toxic | Non-Toxic | – | –
